Series [1] is classed as in vivo, human. The gist of the method: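 Open-label parallel single-dose study; participants grouped by baseline Child-Pugh A, B, C or normal hepatic function. One subcutaneous 5-mg injection. Plasma sampled pre-dose and 8, 12, 24, 48, 72, 96, 168, 336 h post-dose; analyte immunoprecipitated, quantified by high-resolution LC/MS, positive HESI, range 2.00–500.00 ng/mL. Noncompartmental parameters from actual sampling times; geometric mean (geometric CV%); tmax analysed nonparametrically.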

A further series concerns albumin. The following applies: in humans; background statement, no reference given; cited from earlier work.
The conditions of series [2]: cited from earlier work.
The conditions of series [3]: in humans; background statement, no reference given; cited from earlier work.
Series [4] concerns cytochrome P450 enzymes, sulfation, or glucuronidation enzymes. The following applies: background statement, no reference given; cited from earlier work.
Series [5] has as its system renal or hepatic transporters. Conditions: ref data on file, Eli Lilly and Company; cited from earlier work.
For series [6] the following is noted: hepatic impairment studies; cited from earlier work.

Where two headings read alike, the source gives them in different places.

The CL/F is clearance divided by bioavailability, as obtained after extravascular dosing. Broadly, the Tmax is the time from dosing to the highest level. For orientation: Vd/F means the volume of distribution divided by bioavailability. One may read the half-life as the time needed for the level to fall by half in the phase considered.

On to `CC[C@H](C)[C@H](NC(=O)[C@H](CC(C)C)NC(=O)[C@H](Cc1c[nH]c2ccccc12)NC(=O)[C@H](CCC(N)=O)NC(=O)[C@@H](NC(=O)[C@H](Cc1ccccc1)NC(=O)[C@H](C)NC(=O)[C@H](CCCCNC(=O)COCCOCCNC(=O)COCCOCCNC(=O)CC[C@H](NC(=O)CCCCCCCCCCCCCCCCCCC(=O)O)C(=O)O)NC(=O)[C@H](CCC(N)=O)NC(=O)[C@H](C)NC(=O)[C@@H](NC(=O)[C@H](CCCCN)NC(=O)[C@H](CC(=O)O)NC(=O)[C@H](CC(C)C)NC(=O)C(C)(C)NC(=O)[C@@H](NC(=O)[C@H](CO)NC(=O)[C@H](Cc1ccc(O)cc1)NC(=O)[C@H](CC(=O)O)NC(=O)[C@H](CO)NC(=O)[C@@H](NC(=O)[C@H](Cc1ccccc1)NC(=O)[C@@H](NC(=O)CNC(=O)[C@H](CCC(=O)O)NC(=O)C(C)(C)NC(=O)[C@@H](N)Cc1ccc(O)cc1)[C@@H](C)O)[C@@H](C)O)[C@@H](C)CC)[C@@H](C)CC)C(C)C)C(=O)N[C@@H](C)C(=O)NCC(=O)NCC(=O)N1CCC[C@H]1C(=O)N[C@@H](CO)C(=O)N[C@@H](CO)C(=O)NCC(=O)N[C@@H](C)C(=O)N1CCC[C@H]1C(=O)N1CCC[C@H]1C(=O)N1CCC[C@H]1C(=O)N[C@@H](CO)C(N)=O` [Tirzepatide], for which, in series [1] (human, plasma, sc, 5 mg), the CL/F is 0.822 mL/min, the Tmax was found to be 24 h, the Vd/F came to 10.6 L and the half-life is 131 h. The apparent clearance (CL/F) in series [1] (human, plasma, sc, 5 mg, CL/F (apparent total body clearance), single 5-mg subcutaneous dose, normal hepatic function, n = 13, geometric mean (geometric CV%), noncompartmental) was 0.988 mL/min. Further, the “VSS/F (apparent volume of distribution at steady state)” value in series [1] (single 5-mg subcutaneous dose, normal hepatic function, n = 13, geometric mean (geometric CV%), noncompartmental) is on record as 10.7 (20) L. Further, the “T1/2 (half-life associated with the terminal rate constant)” value in series [1] (single 5-mg subcutaneous dose, normal hepatic function, n = 13, geometric mean (range), noncompartmental) is recorded as 124 (101–158) h. Further, the bound to albumin in the series with albumin is recorded as 99.06%. The “decrease in liver fat content compared with insulin degludec” value in series [2] (SURPASS-3 sub-study, 52 weeks) was “significantly greater decrease”. In series [2] (post-hoc analysis of the phase II study, 26 weeks of treatment), the non-alcoholic steatohepatitis-related biomarkers entry is recorded as “improvement”. Besides, in series [3], the half-life entry is on record as “approximately 5 days”. In addition, the “metabolism via pathways involving cytochrome P450 enzymes, sulfation, or glucuronidation enzymes” value in series [4] is listed as “not metabolized”. In addition, the “substrate for renal or hepatic transporters commonly involved in drug disposition” value in series [5] is “not a substrate”.

In the case of dulaglutide, in series [6], the “impact of the severity of hepatic disease status on pharmacokinetics” value was “does not impact”.

Consider semaglutide, for which the “impact of the severity of hepatic disease status on pharmacokinetics” value in series [6] was “does not impact”.
